ABCG2 block – ABCG2 efflux pump inhibitors, primary screen, multiplex with ABCB1, IgMXP3 cells, flow cytometry; Broad substrate specificity ATP-binding cassette transporter ABCG2 (Homo sapiens), Q9UNQ0; actives 0.1% (n = 190,000); JC-1 efflux; inhibition, % at 6.6 µM;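 active means inhibition above 80%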;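 further: 0% = DMSO and 100% = nicardipine control wells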
Target sequence (Q9UNQ0 whole entry, looked up): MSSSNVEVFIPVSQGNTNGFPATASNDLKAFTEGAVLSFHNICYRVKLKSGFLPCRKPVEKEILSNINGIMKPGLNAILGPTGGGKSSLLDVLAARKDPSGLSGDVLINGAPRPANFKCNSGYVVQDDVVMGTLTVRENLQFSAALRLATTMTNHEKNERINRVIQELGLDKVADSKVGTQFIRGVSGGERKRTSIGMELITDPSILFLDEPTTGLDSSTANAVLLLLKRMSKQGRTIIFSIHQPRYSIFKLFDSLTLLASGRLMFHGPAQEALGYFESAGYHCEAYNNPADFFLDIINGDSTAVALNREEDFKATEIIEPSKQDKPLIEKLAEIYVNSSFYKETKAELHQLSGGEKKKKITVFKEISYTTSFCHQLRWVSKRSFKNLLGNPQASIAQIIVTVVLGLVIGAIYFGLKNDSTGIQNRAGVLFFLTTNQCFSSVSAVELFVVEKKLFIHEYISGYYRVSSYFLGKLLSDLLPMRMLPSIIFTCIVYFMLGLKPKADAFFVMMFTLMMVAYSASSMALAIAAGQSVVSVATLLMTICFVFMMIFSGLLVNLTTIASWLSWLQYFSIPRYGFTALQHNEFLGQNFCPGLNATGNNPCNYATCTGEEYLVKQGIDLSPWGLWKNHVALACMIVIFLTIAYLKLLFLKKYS
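material = IgMXP3 (ABCG2) plus far-red-tagged CCRF-Adr (ABCB1) cells | amount = 3 million cells/mL, equal mix of both lines | also added = JC-1 transporter substrate | dosing = one concentration, 6.6 µM final | schedule = 10 min at 25 °C | measured by = flow cytometric JC-1 green MFI at 530 nm | read-out basis = percent efflux inhibition, scaled nicardipine 100% to DMSO 0%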
ABCB1 block – ABCB1 efflux pump inhibitors, primary screen, cell-based, multiplex, flow cytometry, ABCG2 counter-screen; ATP-dependent translocase ABCB1 (Homo sapiens), P08183; CCRF-Adr cells, JC-1 efflux; inhibition, % at 6.6 µM; actives 0.067% (n = 190,000); in the data active means inhibition above about 40%;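 further: 0% = vehicle and 100% = reference inhibitor; higher value means more JC-1 retained so stronger ABCB1 efflux block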
FLuc stim CS – FLuc activators, initial screening, artefact control for FLuc-dependent activation tests, biochemical, ATPlite luminescence; Luciferin 4-monooxygenase (Photinus pyralis), P08659; ATPlite luciferase biochemical, 10 min; 0 = ATP-free wells, 1 = DMSO control; activation factor at 10 µM; 200,000 tested, under 10 active; AID 1027, 2008;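 active means luciferase activation factor, scaled between plate controls, of at least 2 with compound at 10 µM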
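Assay system – cell-free luciferase reagent · Medium – PBS-based ATP solution · Dosing – test compounds dosed from 2 mM stocks in 100% DMSO · Timing – 10 min, room temperature · Technique – light output (luminescence) · Measure – luminescence gain marking luciferase activators · Controls – No-ATP low control, compound-free enzyme-plus-ATP high control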
FLuc inhib CS – firefly luciferase enzyme inhibitors, primary screen, artefact control for luciferase-based inhibitor screens, biochemical, luminescence, ATPLite; Luciferin 4-monooxygenase (Photinus pyralis), P08659; 10 min; inhibition, % at 10 µM; actives 1.5% (n = 200,000); AID 1006, 2008;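 active means inhibition above about 50% when tested at 10 µM, limit read from the data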
Diaph act CS – compounds boosting diaphorase resazurin reduction – biochemical, uHTS, resorufin fluorescence, counter-screen for diaphorase-coupled primary assays, primary screen; Diaphorase/resazurin coupled assay, 16 min; hits give high values; 1 = vehicle wells, 0 = NADH-free wells; activation factor at 20 µM; actives 0.005% (n = 190,000);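 active means diaphorase activity raised at least twofold by the compound at 20 µM; inactive means activation factor below 2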
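Material: purified diaphorase enzyme from Clostridium kluyveri / Medium: HEPES pH 7.4 buffer with MgCl2 and Tween 20 / Schedule: enzyme reaction of 16 min at room temperature / Measured by: resorufin fluorescence, excitation 544 nm, emission 590 nm / Evaluation: rise in resorufin formation, marking diaphorase activation or chemical reduction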
ABCB6 inh MLPCN – ABCB6 transporter inhibitors, primary screen, K562-ABCB6 cells, flow cytometry, MLPCN library; K562-ABCB6 porphyrin accumulation, 1 h; hits give low values; fluorescence ratio to DMSO, % at 10 µM; actives 0.19% (n = 360,000); AID 602162, 2011;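 active means fluorescence ratio to DMSO below 75%, the collection mean minus 3 SD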;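 further: signal is porphyrin accumulated inside mitochondria; 100% equals median channel fluorescence of DMSO control wells; lower ratio means ABCB6 inhibition with less porphyrin fluorescence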
Active calls of the source: *; / = no result shown. This excerpt belongs to a sample that is enriched for hits.

SMILES	ABCG2 block	ABCB1 block	FLuc stim CS	FLuc inhib CS	Diaph act CS	ABCB6 inh MLPCN
O=C(Nc1nccs1)c1ccc(-c2ccc(Cl)cc2)o1	-2.0	-1.0	0.1	85.4*	0.9	93.0
O=C(CSc1nc2c(c(=O)[nH]1)CCC2)Nc1ccc(F)cc1	/	/	/	/	/	98.0
CCCSc1ccc2nc(-c3ccccc3)cn2c1	20.2	1.1	0	95.4*	0.8	99.0
N/C(=N\OC(=O)/C=C/c1ccccc1)c1ccccn1	7.9	0.3	0.2	82.2*	0.8	108.0
Cc1ccc(C(=O)Nc2nc3ccc(S(C)(=O)=O)cc3s2)s1	1.8	0.0	0.3	65.3*	1	100.0
O=C(Nc1ccc2c(c1)OCCO2)c1ccccc1F	5.7	0.7	0.2	75.6*	1	94.0
O=C(/C=C/c1ccc(Cl)c(C(F)(F)F)c1)N1CCN(c2ccccn2)CC1	/	/	/	/	/	96.0
CCOc1ccc2nc(NC(=O)c3cnccn3)sc2c1	18.2	0.3	0.5	45.9	0.9	141.0
COc1ccc(CNc2nc3ccccc3s2)cc1OC	/	/	/	/	/	102.0
O=C(Nc1ccc(F)cc1)Nc1ccc2c(c1)CCC2	/	/	/	/	/	97.0
O=C(CSC(=S)N1CCSCC1)c1ccccc1	1.4	0.4	0.3	67.9*	1	90.0
CCOc1ccccc1NC(=O)CCNC(=O)C1CCN(S(=O)(=O)c2ccccc2)CC1	/	/	/	/	/	98.0
FC(F)(F)c1cnc(-c2cnc(-c3ccccn3)nc2)c(Cl)c1	6.5	0.3	0.4	63.8*	1	193.0
Fc1cccc(F)c1CSc1nc2ccccc2[nH]1	6.2	0.9	0.6	37.4	0.9	101.0
CC(=NC1CCCCC1)C1=C(O)c2ccccc2C1=O	/	/	0.4	57.5*	0.8	102.0
O=C(c1ccc(-c2cc(Cl)ccc2Cl)o1)N1CCOCC1	5.7	0.8	1	4.6	/	98.0
CN(C)c1cccc(C(=O)N/N=C/c2ccccc2F)c1	2.2	0.0	0	95.1*	0.9	92.0
CCCc1cc(C(=O)N2CCC(n3nccc3NC(=O)c3ccc(OC)cc3)CC2)no1	/	/	/	/	/	103.0
CCN1C(=O)[C@@H]2[C@@H](c3ccc(-c4ccc(C(C)=O)cc4)cc3)N3CCCC[C@@]3(C(=O)OC)[C@@H]2C1=O	/	/	/	/	/	98.0
CCCOc1ccc(/C=N/Nc2ccccn2)cc1OC	0.4	-0.1	0.4	58.5*	1.1	93.0
CC(=O)Nc1ccc(C(=O)N/N=C/c2ccc(F)cc2)cc1	1.3	0.2	1	3.7	1	99.0
CC(C)n1ncc(N2CCOCC2)c(Cl)c1=O	/	/	/	/	/	100.0
Cn1cccc1CC(=O)N/N=C/c1cccc2ccccc12	5.0	0.2	1	-2.1	1	94.0
Nc1cccc(-c2nc3cc(S(=O)(=O)c4ccc5oc(-c6cccc(N)c6)nc5c4)ccc3o2)c1	-1.1	-0.6	1	-3.0	0.9	100.0
COc1cccc(OCc2cc(C(=O)N3CCN(C)C(c4ccccc4)C3)no2)c1 (centres undefined)	/	/	/	/	/	100.0
SMILES	ABCG2 block	ABCB1 block	FLuc stim CS	FLuc inhib CS	Diaph act CS	ABCB6 inh MLPCN
CN1OC[C@@H]2CN(Cc3cc(Cl)cc(Cl)c3)[C@H](c3cccc(Br)c3)C[C@@H]21	/	/	/	/	/	99.0
O=C(N/N=C/c1ccc2ncccc2c1)c1ccco1	2.1	0.3	0.1	92.0*	1	96.0
CN(C(=O)c1ccc(NC(=O)Cc2cccc(NC(=O)C3CCCN(C(=O)CCc4ccccc4)C3)c2)cc1)C1CC1 (centres undefined)	/	/	/	/	/	100.0
COc1cc(/C=N/Nc2ccccn2)cc(OC)c1O	-0.8	-0.6	0.2	78.5*	0.8	92.0
O=C(N/N=C/c1cccnc1)c1ccc([N+](=O)[O-])cc1	-1.0	-0.5	0.3	67.3*	0.8	104.0
CCOC(=O)C1=CCN(S(=O)(=O)c2ccc(C)cc2)C1c1ccccc1F (centres undefined)	/	/	/	/	/	97.0
O=c1[nH]c(N/N=C/c2ccccc2)nc2ccccc12	24.8	0.9	0.3	67.3*	0.9	110.0
COc1cccc(C(=O)Nc2ccc3c(c2)OCO3)c1OC	/	/	/	/	/	102.0
Cc1ccc2oc(-c3ccco3)nc2c1	0.1	0.1	0.5	47.7	0.8	96.0
CCOc1cccc(C(=O)NC(=S)Nc2ccc3c(c2)OCCO3)c1	-0.1	-0.5	0.8	15.9	0.7	94.0
CC(C)c1ccc2oc(-c3ccc(N)cc3)nc2c1	29.6	-0.4	0.1	88.5*	0.6	96.0
O=C(/C=C\Nc1ccccn1)c1ccccc1	0.9	-2.5	0.1	88.7*	0.8	94.0
Nc1cccc(-c2cn3cc(C(F)(F)F)cc(Cl)c3n2)c1	-1.6	-0.8	0.3	67.8*	0.8	93.0
C/C(=N\Nc1ccc(Cl)c(C(=O)O)c1)c1ccccn1	/	/	/	/	/	97.0
O=C(Nc1ccccc1)Nc1ccc(C(=O)N2CCOCC2)cc1	-0.1	0.1	0.4	55.2*	0.9	93.0
O=C(COC(=O)C1CCC(=O)N1)Nc1ccccc1OC(F)F (centres undefined)	/	/	/	/	/	96.0
O=C(Nc1ccc2c(c1)CCC2)c1ccc(F)cc1	18.4	0.4	0.3	69.5*	0.9	100.0
COc1cc(C)c(Cl)cc1S(=O)(=O)NCc1ccccn1	/	/	/	/	/	94.0
COc1ccc(-c2cc(=O)c3cc(O)ccc3o2)cc1	14.4	0.9	0.5	54.1*	1.2	103.0
CC(=O)Nc1cc2nn(-c3ccccc3)nc2cc1C	/	/	/	/	/	100.0
CCS/C(N)=N/N=C/c1cc(C)ccc1O	3.1	0.2	0.1	89.6*	0.9	89.0
Cc1ccc(NC(=O)c2cc(C)n(-c3cccc(C)c3)c2C)cc1	21.3	1.1	0.3	74.3*	0.8	101.0
O=C(/C(C=Nc1ccc(Br)cc1)=C(/O)c1ccco1)C(F)(F)F	3.3	0.2	0.3	65.7*	0.9	92.0
COc1ccc2nc(NC(=O)c3cc(C)oc3C)sc2c1	0.6	-0.2	0.5	49.2	0.9	100.0
CC1CCN(CCc2nc3cc(NC(=O)COc4ccc([N+](=O)[O-])cc4)ccc3n2C)CC1	/	/	/	/	/	97.0
CC(C)(C)OC(=O)N[C@@H](C(=O)OC(C)(C)C)c1ccccc1	/	/	/	/	/	92.0
CCCS(=O)(=O)N1CCC(C(=O)Oc2ccc(OC)cc2)CC1	/	/	/	/	/	96.0
O=C(O/N=C/c1ccc2c(c1)OCO2)c1ccccc1Cl	0.8	-0.2	0.3	69.5*	0.9	/
